Assay results published in ChEMBL document CHEMBL1128721, “Identification, characterization and pharmacological profile of three metabolites of (R)-(+)-1,2,3,6-tetrahydro-4-phenyl-1-[(3-phenylcyclohexen-1-yl)methyl]pyridine (CI-1007), a dopamine autoreceptor agonist and potential antipsychotic agent” (J Med Chem, 1995).

Legend:
D(2) dopamine receptor [1] = molecular target: T1, D(2) dopamine receptor (Homo sapiens, UniProt P14416); test: Binding affinity towards human Dopamine receptor D2L evaluated using [3H]spiperone
How it was run: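 Human D2L expressed in CHO-K1 membranes. Labelled with 0.6 nM [3H]spiperone in triplicate in Tris HCl pH 7.4 buffer with 1 mM EDTA and 6 mM MgCl2, 60 min at 25 °C. 1 μM haloperidol defines specific binding. Bound ligand filtered and counted. Ki ± SEM from four to six concentrations by nonlinear regression.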

D(2) dopamine receptor [2] = molecular target: T1, D(2) dopamine receptor; test: Binding affinity towards human Dopamine receptor D2L evaluated using [3H]N-0437
How it was run: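 CHO-K1 membranes expressing human D2L incubated in triplicate with 1 nM [3H]N-0437 in 25 mM Tris HCl pH 7.4 with 1 mM EDTA and 6 mM MgCl2, 25 °C for 60 min. Nonspecific binding set with 1 μM haloperidol. Filtration, scintillation counting. Ki by nonlinear regression from four to six concentrations, ± SEM.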

D(2) dopamine receptor [3] = molecular target: T1, D(2) dopamine receptor; test: Intrinsic activity relative to Quinpirole for human Dopamine receptor D2L was determined
How it was run: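 CHO-10001 cells transfected with human DA D2L receptor; activation read as stimulation of [3H]thymidine uptake (mitogenesis). Intrinsic activity = maximal response of compound relative to maximal response of full DA agonist quinpirole, ± SEM.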

D(4) dopamine receptor = molecular target: T2, D(4) dopamine receptor (Homo sapiens, UniProt P21917); test: Binding affinity towards human Dopamine receptor D4.2 evaluated using [3H]spiperone
T2 sequence (P21917 whole entry): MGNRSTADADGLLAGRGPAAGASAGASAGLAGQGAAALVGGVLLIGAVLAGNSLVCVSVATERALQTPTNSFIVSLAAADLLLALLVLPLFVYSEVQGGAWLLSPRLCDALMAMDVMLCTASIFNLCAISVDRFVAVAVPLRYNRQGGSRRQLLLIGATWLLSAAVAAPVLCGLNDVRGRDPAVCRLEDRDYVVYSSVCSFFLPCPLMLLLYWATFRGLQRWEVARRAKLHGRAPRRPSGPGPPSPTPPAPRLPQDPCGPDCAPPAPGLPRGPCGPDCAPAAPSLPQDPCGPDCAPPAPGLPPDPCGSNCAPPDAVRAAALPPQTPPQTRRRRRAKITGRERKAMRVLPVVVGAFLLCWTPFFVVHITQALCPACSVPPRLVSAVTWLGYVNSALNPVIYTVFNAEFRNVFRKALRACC
How it was run: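 CHO-K1 membranes bearing human D4.2 run in triplicate with 0.2 nM [3H]spiperone in Tris HCl pH 7.4 buffer with 1.5 mM CaCl2 and 5 mM KCl, 25 °C, 60 min. Specific binding is the fraction blocked by 1 μM haloperidol. Filtration, then scintillation counting. Ki ± SEM by nonlinear regression over four to six concentrations; IC50 given where inhibition at 10 μM is below 50%.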

D(3) dopamine receptor = D(3) dopamine receptor (Homo sapiens, UniProt P35462); test: Binding affinity towards human Dopamine receptor D3 evaluated using [3H]spiperone
Rattus norvegicus [4] = test: Effect on […] in rats after intraperitoneal administration of compound (10 mg/kg) and GBL, was determined and expressed as percent reversal of the increase in DOPA; type: functional
Rattus norvegicus [5] = test: Effect on DOPA accumulation in rat striatum after intraperitoneal administration of compound (10 mg/kg) and GBL, was determined and expressed as percent reversal of the increase in DOPA; type: functional
How it was run: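 Male Long-Evans rats given compound 10 mg/kg ip 60 min before sacrifice. GBL 750 mg/kg ip (omitted in controls) and NSD 1015 100 mg/kg ip given 30 min before sacrifice. Striatal DOPA measured by HPLC with electrochemical detection. Result is percent reversal of the GBL-induced DOPA rise, ± SEM.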

Rattus norvegicus [6] = test: Effect on DOPA accumulation in rat striatum after intraperitoneal administration of compound (3 mg/kg) and GBL, was determined and expressed as percent reversal of the increase in DOPA; type: functional
Monkey = test: Inhibition of conditioned avoidance in squirrel monkeys was determined after peroral administration of compound; type: functional; conditions: in Saimiri, po
How it was run: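 Squirrel monkeys dosed orally, conditioned avoidance monitored for 6 h. Inhibition taken as percent of control avoidance responding over the 4 h peak-effect period. ED50 with 95% confidence range from three doses, eight monkeys per dose.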

Mus musculus = test: Inhibition of locomotor activity in mice was determined after intraperitoneal administration of compound; type: functional; conditions: ip
How it was run: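 Mice dosed ip, then tested immediately for 1 h in darkened cylindrical photobeam chambers. Inhibition expressed relative to vehicle-treated mice. ED50 with 95% confidence range from three to six doses, 6–18 animals per dose.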

D(3) dopamine receptor, sequence (P35462 whole entry): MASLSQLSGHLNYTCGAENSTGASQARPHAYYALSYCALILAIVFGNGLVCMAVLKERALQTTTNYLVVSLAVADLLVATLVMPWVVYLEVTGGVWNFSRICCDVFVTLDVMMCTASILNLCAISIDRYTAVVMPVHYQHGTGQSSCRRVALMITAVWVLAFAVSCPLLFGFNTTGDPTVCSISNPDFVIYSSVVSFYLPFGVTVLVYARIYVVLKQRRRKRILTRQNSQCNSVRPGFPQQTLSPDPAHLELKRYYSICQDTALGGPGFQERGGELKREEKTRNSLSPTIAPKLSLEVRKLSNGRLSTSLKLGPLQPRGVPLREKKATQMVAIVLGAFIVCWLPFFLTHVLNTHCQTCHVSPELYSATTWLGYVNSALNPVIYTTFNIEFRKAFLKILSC
T1 sequence (P14416 whole entry): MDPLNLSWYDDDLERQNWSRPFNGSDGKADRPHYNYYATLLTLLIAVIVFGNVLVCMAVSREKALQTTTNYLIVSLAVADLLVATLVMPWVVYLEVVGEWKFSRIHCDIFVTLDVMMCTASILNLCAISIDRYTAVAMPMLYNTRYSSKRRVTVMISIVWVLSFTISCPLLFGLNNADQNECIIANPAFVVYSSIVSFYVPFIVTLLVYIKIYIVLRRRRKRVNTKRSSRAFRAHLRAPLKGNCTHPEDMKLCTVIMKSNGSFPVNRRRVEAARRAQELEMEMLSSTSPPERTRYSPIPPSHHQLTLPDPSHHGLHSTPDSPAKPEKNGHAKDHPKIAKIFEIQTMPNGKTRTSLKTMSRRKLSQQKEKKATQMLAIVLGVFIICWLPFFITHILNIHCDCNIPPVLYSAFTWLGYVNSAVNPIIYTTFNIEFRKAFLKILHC

Work on `Oc1ccc(C2=CCC[C@@H](CN3CC=C(c4ccccc4)CC3)C2)cc1` yielded a Ki (D(2) dopamine receptor [1]) of 3.5 nM, a Ki (D(2) dopamine receptor [2]) of 0.2 nM and an Activity (D(2) dopamine receptor [3]) of 0.62. The Ki (D(4) dopamine receptor) was 61.4 nM, the Ki (D(3) dopamine receptor) was 0.52 nM and the Activity (Rattus norvegicus [4]) was -100. The Activity (Rattus norvegicus [5]) was -27, the Activity (Rattus norvegicus [6]) was -44 and the ED50 (Monkey) was 1.34 mg/kg. It also gave an ED50 (Mus musculus) of 0.3 mg/kg.

`Oc1ccc(C2=CCN(C[C@@H]3CCC=C(c4ccc(O)cc4)C3)CC2)cc1` gave a Ki (D(2) dopamine receptor [1]) of 10.3 nM, a Ki (D(2) dopamine receptor [2]) of 2.2 nM and an Activity (D(2) dopamine receptor [3]) of 0.29. The Ki (D(4) dopamine receptor) was 68 nM, the Ki (D(3) dopamine receptor) was 3.4 nM and the Activity (Rattus norvegicus [4]) was -10. The Activity (Rattus norvegicus [5]) was -8, the ED50 (Monkey) was > 2.5 mg/kg and the ED50 (Mus musculus) was 6.1 mg/kg.

With `Oc1ccc(C2=CCN(C[C@@H]3CCC=C(c4ccccc4)C3)CC2)cc1` the Ki (D(2) dopamine receptor [1]) was 94 nM, the Ki (D(2) dopamine receptor [2]) was 5.7 nM and the Activity (D(2) dopamine receptor [3]) was 0.37. The Ki (D(4) dopamine receptor) was > 10000 nM, the Ki (D(3) dopamine receptor) was 56.7 nM and the Activity (Rattus norvegicus [4]) was 33. The Activity (Rattus norvegicus [5]) was 0, the ED50 (Monkey) was > 2.5 mg/kg and the ED50 (Mus musculus) was > 30 mg/kg.

With `C1=C(c2ccccc2)CCN(C[C@@H]2CCC=C(c3ccccc3)C2)C1` [CI-1007] the Ki (D(2) dopamine receptor [2]) was 8.4 nM, the Activity (D(2) dopamine receptor [3]) was 0.66 and the Activity (Rattus norvegicus [4]) was -99. The Activity (Rattus norvegicus [5]) was -66, the ED50 (Monkey) was 0.63 mg/kg and the ED50 (Mus musculus) was 0.7 mg/kg.
